Compound activity as filed in PubChem BioAssay.
This is a sample that favours compounds with a hit; in the whole collection about 3.4% have one here.
GPR7 antagonist: human neuropeptides B/W receptor 1 antagonism; P48145; GPR7-expressing cells, fluorescence antagonist assay; inhibition, % at 4.4 µM; hit rate 1.1% among 290,000; AID 1861; in the data active = inhibition above about 16%, passing the limit was not always enough;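 also: cells stimulated with the agonist NPW; 0% = agonist with vehicle and 100% = vehicle without agonist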
zfTRPN1 agonist: agonists of zebrafish TRPN1 channel; HEK293 zebrafish TRPN1-YFP, Fluo-8 calcium fluorescence; 100% = response to 87 µM carbachol; activation, % at 3 µM; hit rate 0.18% among 220,000;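 active = activation above its plate's cutoff, the mean activation of test wells on that plate plus 3 SD, cut at about 19% in these data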;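 also: 0% = DMSO alone and 100% = 87 µM carbachol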
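Material: zebrafish TRPN1-YFP in HEK293 cells. Doses: one dose of 3 µM, 0.3% DMSO. Incubation: dye 1 h 37 °C plus 30 min RT. Measured by: intracellular calcium fluorescence with Fluo-8.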
TAAR1 antag: antagonists of human TAAR1; Q96RJ0; CHO RD-HGA16 TAAR1, Fluo-8 calcium fluorescence, antagonist; inhibition, % at 3 µM; hit rate 1.5% among 360,000; AID 624466;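 active = inhibition above a per-plate cutoff, the mean inhibition of test compounds on that plate plus 3 SD, cut at about 49% in these data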;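 also: 0% = DMSO plus EC80 beta-PEA response and 100% = DMSO alone without agonist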
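Test system – hTAAR1-expressing CHO RD-HGA16 cells, Gα16-coupled · Also added – β-PEA at EC80 concentration, post-compound challenge · Compound – 3 µM, single point · Incubation – dye loading 75 min at 37 °C, then 30 min room temperature · Measured by – Fluo-8 intracellular calcium dye fluorescence, real-time kinetic reads · Benchmarks – vehicle and agonist controls · Replicates – singlicate, one well per test compound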
TRPML3 ag: human mucolipin-3 channel agonism; AID 1448; hit rate 0.29% among 220,000; Q8TDD5; HEK293 TRPML3-YFP, Fluo-8 calcium fluorescence; 100% = the carbachol control signal; activation, % at 3 µM;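 active = activation above its plate's cutoff, the mean activation of the plate's test wells plus 3 SD, cut at about 12% in these data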;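 also: 0% = DMSO only wells and 100% = carbachol wells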
Target sequence (Q8TDD5 whole entry, looked up): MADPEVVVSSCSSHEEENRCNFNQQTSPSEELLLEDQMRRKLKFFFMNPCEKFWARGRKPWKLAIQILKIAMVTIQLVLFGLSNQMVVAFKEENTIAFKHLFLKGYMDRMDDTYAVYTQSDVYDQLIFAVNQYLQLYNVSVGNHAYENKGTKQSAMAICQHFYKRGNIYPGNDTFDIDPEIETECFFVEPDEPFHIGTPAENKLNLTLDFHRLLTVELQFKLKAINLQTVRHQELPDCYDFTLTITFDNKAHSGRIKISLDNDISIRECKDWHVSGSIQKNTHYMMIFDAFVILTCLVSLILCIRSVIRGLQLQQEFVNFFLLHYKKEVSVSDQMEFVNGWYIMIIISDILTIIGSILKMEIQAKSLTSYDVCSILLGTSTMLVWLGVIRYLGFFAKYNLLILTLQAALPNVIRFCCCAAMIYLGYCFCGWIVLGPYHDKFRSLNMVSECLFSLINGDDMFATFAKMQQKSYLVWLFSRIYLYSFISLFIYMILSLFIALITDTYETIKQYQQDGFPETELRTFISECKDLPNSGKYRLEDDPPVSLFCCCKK
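Material: HEK293 cells stably carrying human TRPML3-YFP; compound dosing: single dose, 3 µM final nominal compound, 0.3% DMSO final; incubation: 1-h 37 °C dye load, 5-s basal, 120-s post-compound reads; technique: Fluo-8 intracellular calcium fluorescence, excitation 470-495 nm, emission 515-575 nm; read-out basis: percent activation from peak-to-basal fluorescence ratio, scaled between DMSO and carbachol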
TAAR1 ag: human TAAR1 agonism; CHO RD-HGA16 TAAR1, Fluo-8 calcium fluorescence; vehicle wells 0%, saturating PEA agonist 100%; activation, % at 3 µM; hit rate 0.99% among 360,000; AID 624467;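 active = activation above the mean activation of all test compounds in the run plus 3 SD, cut at about 38% in these data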
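Benchmarks: low control DMSO, high control PEA (EC100); System: CHO RD-HGA16 cells carrying human TAAR1 plus Gα16; Detection: Fluo-8 fluorescence, 5 s baseline then 140 s kinetic read; Schedule: 17-24 h plating, Fluo-8 75 min 37 °C, 30 min RT; Read-out basis: % activation from peak over basal fluorescence ratio, DMSO-to-PEA scaled.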
LANA-H2A inh: blocks KSHV LANA binding to histone H2A/H2B; Q9QR71; cell-free LANA-H2A/H2B peptide, fluorescence polarization; inhibition, % (no concentration beside the values); hit rate 0.6% among 320,000; AID 2629; in the data active = inhibition mostly above about 10%, no sharp cut-off; inactive = mostly below about 6.7%
TAAR1 nonsel count: nonselective antagonism, TAAR1 counter-screen; shares compounds with TAAR1 antag; counterscreen cell line, calcium fluorescence, antagonist mode; inhibition, % at 3 µM; hit rate 77% among 2,400; AID 651780; in the data active = inhibition above about 22%;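 also: CHO-Ga16 host cells stimulated with ATP at an EC80 level; 0% = agonist EC80 plus vehicle and 100% = vehicle without agonist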
TAAR1 antag conf: confirmation of human TAAR1 antagonists; shares compounds with TAAR1 antag; TAAR1-expressing cells, fluorescence antagonist read-out; inhibition, % at 3 µM; hit rate 40% among 2,400; in the data active = inhibition above about 49%;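 also: CHO-Ga16 host cells challenged with agonist PEA near its EC80; 0% = agonist at EC80 plus vehicle and 100% = vehicle with no agonist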
Ga16 nonsel ag: counter-screen for TAAR1 antagonists: nonselective Ga16 agonists. shares compounds with TAAR1 antag. Ga16-expressing cells, calcium fluorescence, agonist counterscreen. activation, % at 3 µM. hit rate 18% among 2,400. AID 651953; in the data active = activation above about 12%;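 also: 0% = vehicle wells and 100% = saturating stimulus response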
TAAR1 ag counter: counter-screen for human TAAR1 antagonists: TAAR1 agonists | shares compounds with TAAR1 antag | hit rate 2% among 2,400 | activation, % at 3 µM | hTAAR1 cell line, fluorescence activation, agonist mode | AID 651955; in the data active = activation above about 37%;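 also: CHO cells stably expressing TAAR1 with calcium dye readout; 0% = DMSO vehicle and 100% = full agonist response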
Active calls of the source: *; . = no result shown.

SMILES	GPR7 antagonist	zfTRPN1 agonist	TAAR1 antag	TRPML3 ag	TAAR1 ag	LANA-H2A inh	TAAR1 nonsel count	TAAR1 antag conf	Ga16 nonsel ag	TAAR1 ag counter
O=C(O)c1ccc(N/N=C/C2=C(N3CCOCC3)C(=C\c3ccccc3)/CC2)cc1	-8	1	82*	1	14	5	51*	65*	9	8
O=C(Nc1cccc(S(=O)(=O)NC2=NCCCCC2)c1)c1cc(-c2ccccc2)nc2ccccc12	-3	0	63*	2	19	-1	28*	50*	10	6
COc1ccc(CNC(=O)c2cc(C3CC3)nc3c2cnn3C(C)C)cc1	.	.	50*	.	5	-5	12	22	3	-1
S=C(NCCc1cccc(Cl)c1)NC1CCCCC1	3	.	17	.	0	-2	.	.	.	.
O=C(NCc1ccccc1Cl)c1cc(C(=O)C2CC2)c[nH]1	-1	.	-39	.	7	-5	.	.	.	.
CCOc1ccc(C(=O)CCC(=O)N2CCN(S(=O)(=O)c3cccc(F)c3)CC2)cc1	.	.	70*	.	-1	-5	6	5	2	4
COc1cc(CNCCc2ccc(F)cc2)ccc1OCc1ccc(Cl)nc1	15	0	-4	1	37	0	.	.	.	.
Cc1ccc2[nH]c(O)c(N=NC(=O)c3ccc(NS(=O)(=O)c4cccs4)cc3)c2c1	-6	0	10	0	0	-1	.	.	.	.
C[C@H](NC(=O)c1[nH]cnc1C(=O)Nc1ccc(Cl)cc1)c1ccccc1	.	.	-20	.	4	-3	.	.	.	.
CC(Sc1nc2ccccc2c(=O)n1C)C(=O)N(C)C1CCCCC1 (centres undefined)	.	.	-7	.	6	-31	.	.	.	.
CC(=O)Nc1ccc(SCC(=O)c2c(N)n(Cc3ccccc3)c(=O)n(C)c2=O)cc1	-15	2	77*	1	20	11	30*	44	13*	14
C[C@H](CO)N1C[C@H](C)[C@@H](CN(C)C(=O)Nc2cccc(Oc3ccccn3)c2)OCc2cn(nn2)CCCC1=O	.	.	11	.	2	.	.	.	.	.
O=C(CCNC(=O)c1ccc([N+](=O)[O-])cc1)Nc1ccc(Cl)c(S(=O)(=O)N2CCOCC2)c1	.	.	102*	.	0	-4	-3	-12	3	3
COc1ccc(NC(=O)c2cc(-c3ccccn3)nc3ccccc23)cc1S(=O)(=O)N(C)C	.	.	69*	.	22	0	25*	43	9	10
COC(=O)C1=C(C)N(Cc2ccc(C(F)(F)F)cc2)C(=NCc2ccccc2)NC1c1ccccc1 (centres undefined)	.	.	51*	.	34	.	36*	32	18*	36
CCOC(=O)Cc1csc(NC(=O)C(NC(=O)C2CCC(C)CC2)C(C)C)n1 (centres undefined)	3	.	-37	.	-1	0	.	.	.	.
C#CCNC(=O)C1=C[C@H](c2csc3ccccc23)C[C@H](OCc2ccc(CO)cc2)O1	-11	-1	65*	0	31	-4	24*	40	9	10
C[C@H](CO)N1C[C@H](C)[C@H](CN(C)S(=O)(=O)c2cccs2)Oc2ncc(Br)cc2C1=O	.	.	-12	.	0	.	.	.	.	.
C[C@H](CO)N1C[C@H](C)[C@@H](CN(C)C(=O)Nc2ccc(C(F)(F)F)cc2)Oc2c(NC(=O)Nc3ccccc3)cccc2C1=O	.	.	24	.	6	6	.	.	.	.
CC(OC(=O)c1cnccn1)C(=O)Nc1nc(-c2cccc([N+](=O)[O-])c2)cs1 (centres undefined)	.	.	52*	.	17	.	24*	27	7	4
CC1(C)CC(NC(=O)c2ccc(Br)o2)CC(C)(C)N1	-5	.	4	.	0	-7	.	.	.	.
Cc1ccc2c(c1)c1c3n2CCCNC3CCC1 (centres undefined)	10	1	-10	1	4	2	.	.	.	.
NS(=O)(=O)c1ccc(NCCCn2ccnc2)c([N+](=O)[O-])c1	-12	.	-3	.	0	-2	.	.	.	.
Cc1cccc(OCC(=O)Nc2cccc(-c3nnc(-c4ccccc4)o3)c2)c1C	-12	0	69*	1	8	0	32*	60*	7	3
Cc1ccc(C(O)c2ncc(-c3ccccc3C(F)(F)F)[nH]2)cc1F (centres undefined)	.	.	-6	.	3	.	.	.	.	.
SMILES	GPR7 antagonist	zfTRPN1 agonist	TAAR1 antag	TRPML3 ag	TAAR1 ag	LANA-H2A inh	TAAR1 nonsel count	TAAR1 antag conf	Ga16 nonsel ag	TAAR1 ag counter
O=C(c1ccncc1)c1ccc(N2CCN(C3CC(=O)N(Cc4ccccc4)C3=O)CC2)cc1 (centres undefined)	3	10	51*	5	27	-3	26*	27	11	10
CCOC(=O)N1CCN(CCC(=O)c2ccc(Br)cc2)CC1	5	.	4	.	15	3	.	.	.	.
Cc1cccc(C)c1-c1ccc(CN2C(CC(C)C)C(=O)N(Cc3cn(CCO)nn3)CCS2(=O)=O)cc1 (centres undefined)	.	.	90*	.	34	.	53*	67*	21*	19
CSCCC(NC(=O)COc1ccccc1)C(=O)N(C)Cc1ccc(F)cc1 (centres undefined)	.	.	13	.	4	-5	.	.	.	.
CC(=O)Nc1ccc(CN2C(=O)C(CCc3ccccc3)ON=C2c2cnccn2)cc1 (centres undefined)	.	.	76*	.	20	.	29*	54*	11	10
NC(=O)C1CCN(C(=O)c2ccc3c(=O)n(Cc4ccco4)c(SCc4ccc([N+](=O)[O-])cc4)nc3c2)CC1	6	.	49*	.	3	3	31*	41	5	7
CCCCc1nc(NCCNC(=O)c2ccccc2)c(C#N)c2c1CSC(C)(C)C2	-5	-1	68*	0	15	-2	30*	52*	7	6
COc1ccc([C@H]2CC(=O)C=C(c3cccc(Br)c3)C2)cc1OC	.	.	64*	.	3	5	19	45	2	1
Cc1n[nH]c(C)c1S(=O)(=O)N(CC(=O)NC1CCCC1)c1ccc(C(C)C)cc1	8	0	61*	-1	9	1	22*	38	8	11
CS(=O)(=O)N1CCc2cc(C(=O)N3CCN(c4cccc(Cl)c4)CC3)ccc21	8	.	-21	.	5	2	.	.	.	.
Cc1ccc(OCC(=O)Nc2cccc(-c3nnc(-c4ccccc4)o3)c2)cc1	0	1	69*	1	15	-3	35*	65*	7	4
O=C(/C=C(\Nc1cccc(F)c1)c1ccccc1)c1ccccc1	.	.	14	.	0	.	.	.	.	.
Cc1sc2ncnc(N3CCC(C(=O)NNC(=O)COc4cccc(C(F)(F)F)c4)CC3)c2c1C	.	.	64*	.	17	0	28*	41	11	28
